Assay results from ChEMBL document CHEMBL1136718, “Synthesis and cytotoxic activity of carboxamide derivatives of benzo[b][1,6]naphthyridines” (J Med Chem, 2003).

How the values were obtained:
[1] = system: Lewis lung carcinoma cell line; assay: Growth inhibitory activity against murine Lewis lung carcinoma cell line; format: functional, cell-based; conditions: Mus musculus
Outline: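 Lewis lung carcinoma cells seeded at 10³/well and cultured 4 days with drug. Growth measured by sulforhodamine assay. IC50 is the concentration reducing cell number to 50% of control cultures. Independent duplicate assays.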

Jurkat = assay: Growth inhibitory activity against human Jurkat leukemia cell line (JLC); format: functional, cell-based
Outline: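 Human Jurkat leukemia (JL_C) cells seeded at 3.75 × 10³/well and grown 4 days with drug. Growth read by sulforhodamine assay. IC50 is the drug concentration that reduces cell number to 50% of control cultures. Independent assays run in duplicate.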

P388 = assay: Growth inhibitory activity against murine P388 leukemia cells; format: functional, cell-based; conditions: Mus musculus
Outline: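 P388 murine leukemia cells plated at 4.5 × 10³/well and exposed to drug for 3 days. Growth read by [3H]TdR uptake. IC50 is the concentration reducing cell number to 50% of control. Independent assays done in duplicate.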

[2] = Ratio of growth inhibitory activity against human Jurkat leukemia cell line (JLD- resistant to doxorubicin) to that of Jurkat leukemia cell line; format: functional
Outline: (§1)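 Parent Jurkat (JL_C) cells and the amsacrine-resistant (JL_A) or doxorubicin-resistant (JL_D) sublines each seeded at 3.75 × 10³/well. Cultured 4 days with drug and read by sulforhodamine assay. The ratio is the subline IC50 divided by the JL_C IC50. Duplicate independent assays.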

[3] = Ratio of growth inhibitory activity against human Jurkat leukemia cell line (JLA- resistant to amsacrine) to that of Jurkat leukemia cell line; format: functional; outline: as §1
Mus musculus [4] = assay: Number of mice(with Colon 38 tumors) cured after treatment of 2.6 mg/kg/day single dose out of 5 mice; format: functional
Outline: (§2)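 BDF1 mice bearing subcutaneous Colon 38 tumors (flank implants of 1 mm³ fragments) were treated at a diameter of about 4-6 mm. They received one intraperitoneal dose of the hydrochloride salt in distilled water, 0.01 mL/g. A cure is a mouse with no measurable tumor 20 days after treatment began, reported over the total mice per group.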

Mus musculus [5] = assay: In vivo antitumor activity against subcutaneous Colon 38 tumors in mice determined as delay in growth after 2.6 mg/kg/day single dose; format: functional
Outline: (§3)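 Colon 38 fragments (1 mm³) implanted subcutaneously in one flank of BDF1 mice. Treated at a tumor diameter of about 4-6 mm (7-8 days), five mice per group. A single intraperitoneal dose was given as the hydrochloride in distilled water, 0.01 mL/g. Calipers three times weekly, volume = 0.52a²b. Growth delay is the time for mean volume to reach 4-fold the pretreatment volume.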

Mus musculus [6] = assay: Number of mice(with Colon 38 tumors) cured after treatment of 3.9 mg/kg/day single dose out of 5 mice; format: functional; outline: as §2
Mus musculus [7] = assay: In vivo antitumor activity against subcutaneous Colon 38 tumors in mice determined as delay in growth after 3.9 mg/kg/day single dose; format: functional; outline: as §3
Mus musculus [8] = assay: In vivo antitumor activity against subcutaneous Colon 38 tumors in mice determined as delay in growth after 30 mg/kg/day single dose; format: functional
Mus musculus [9] = assay: Number of mice(with Colon 38 tumors) cured after treatment of 30 mg/kg/day single dose out of 5 mice; format: functional
Mus musculus [10] = assay: Number of mice(with Colon 38 tumors) cured after treatment of 65 mg/kg/day dose given as 2 times in a day for 2 days out of 5 mice; format: functional
Mus musculus [11] = assay: In vivo antitumor activity against subcutaneous Colon 38 tumors in mice determined as delay in growth after 65 mg/kg/day dose given as 2 times in a day for 2 days; format: functional
Mus musculus [12] = assay: In vivo antitumor activity against subcutaneous Colon 38 tumors in mice determined as delay in growth after 8.9 mg/kg/day single dose; format: functional; outline: as §3
Mus musculus [13] = assay: Number of mice(with Colon 38 tumors) cured after treatment of 8.9 mg/kg/day single dose out of 5 mice; format: functional; outline: as §2
Mus musculus [14] = assay: In vivo antitumor activity against subcutaneous Colon 38 tumors in mice determined as delay in growth after 13.3 mg/kg/day single dose; format: functional; outline: as §3
Mus musculus [15] = assay: In vivo antitumor activity against subcutaneous Colon 38 tumors in mice determined as delay in growth after 5.9 mg/kg/day single dose; format: functional; outline: as §3
Mus musculus [16] = assay: Number of mice(with Colon 38 tumors) cured after treatment of 5.9 mg/kg/day single dose out of 5 mice; format: functional; outline: as §2
Mus musculus [17] = assay: Number of mice(with Colon 38 tumors) cured after treatment of 13.3 mg/kg/day single dose out of 5 mice; format: functional; outline: as §2
Mus musculus [18] = assay: Number of mice(with Colon 38 tumors) cured after treatment of 8.9 mg/kg/day single dose out of 4 mice; format: functional; outline: as §2
Mus musculus [19] = assay: Number of mice(with Colon 38 tumors) cured after treatment of 5.9 mg/kg/day single dose out of 10 mice; format: functional; outline: as §2
Mus musculus [20] = assay: Number of mice(with Colon 38 tumors) cured after treatment of 3.9 mg/kg/day single dose out of 4 mice; format: functional; outline: as §2
Mus musculus [21] = assay: Number of mice(with Colon 38 tumors) cured after treatment of 200 mg/kg/day dose given as 2 times in a day for 7 days out of 5 mice; format: functional
Mus musculus [22] = assay: In vivo antitumor activity against subcutaneous Colon 38 tumors in mice determined as delay in growth after 200 mg/kg/day dose given as 2 times in a day for 7 days; format: functional
Mus musculus [23] = assay: Number of mice(with Colon 38 tumors) cured after treatment of 13.3 mg/kg/day dose given as 3 times in a day for 4 days out of 5 mice; format: functional
Mus musculus [24] = assay: In vivo antitumor activity against subcutaneous Colon 38 tumors in mice determined as delay in growth after 13.3 mg/kg/day dose given as 3 times in a day for 4 days; format: functional
Mus musculus [25] = assay: In vivo antitumor activity against subcutaneous Colon 38 tumors in mice determined as delay in growth after 3.9 mg/kg/day dose given as 3 times in a day for 4 days; format: functional
Mus musculus [26] = assay: Number of mice(with Colon 38 tumors) cured after treatment of 3.9 mg/kg/day dose given as 3 times in a day for 4 days out of 5 mice; format: functional
Mus musculus [27] = assay: In vivo antitumor activity against subcutaneous Colon 38 tumors in mice determined as delay in growth after 2.6 mg/kg/day dose given as 3 times in a day for 4 days; format: functional
Mus musculus [28] = assay: Number of mice(with Colon 38 tumors) cured after treatment of 2.6 mg/kg/day dose given as 3 times in a day for 4 days out of 5 mice; format: functional
Mus musculus [29] = assay: Number of mice(with Colon 38 tumors) cured after treatment of 45 mg/kg/day dose given as 3 times in a day for 4 days out of 5 mice; format: functional
Mus musculus [30] = assay: In vivo antitumor activity against subcutaneous Colon 38 tumors in mice determined as delay in growth after 45 mg/kg/day dose given as 3 times in a day for 4 days; format: functional
Mus musculus [31] = assay: Number of mice(with Colon 38 tumors) cured after treatment of 65 mg/kg/day dose given as 3 times in a day for 4 days out of 5 mice; format: functional
Mus musculus [32] = assay: In vivo antitumor activity against subcutaneous Colon 38 tumors in mice determined as delay in growth after 65 mg/kg/day dose given as 3 times in a day for 4 days; format: functional

Structure (SMILES) | IC50 [1] [nM] | IC50 (Jurkat) [nM] | IC50 (P388) [nM] | Ratio [2] | Ratio [3] | further results
CN(C)CCNC(=O)c1cn(CCN(C)C)c(=O)c2cc3ccccc3nc12 | 50 | 123 | 54 | 1.1 | 0.8 | 
COc1ccc(-n2cc(C(=O)NCCN(C)C)c3nc4c(C)cccc4cc3c2=O)cc1OC | 4.4 | 9.4 | 12 | 1.5 | 1.3 | Cures (Mus musculus [4]): 0; Growth delay (Mus musculus [5]): 16 days; Cures (Mus musculus [6]): 4; Growth delay (Mus musculus [7]): >20 days
Cc1cccc2cc3c(O)ncc(C(=O)NCCN(C)C)c3nc12 | 10 | 26 | 11 | 2.6 | 1.9 | Growth delay (Mus musculus [8]): 14 days; Cures (Mus musculus [9]): 0
Cc1cc2c3c(cccc3n1)C(=O)c1cccc(C(=O)NCCN(C)C)c1-2 |  |  |  | 2.5 | 2.5 | Cures (Mus musculus [10]): 5; Growth delay (Mus musculus [11]): >20 days
CN(C)CCNC(=O)c1cn(C)c(=O)c2cc3ccccc3nc12 |  |  | 14 |  |  | 
Cc1cccc2cc3c(=O)n([C@@H](C)c4ccccc4)cc(C(=O)NCCN(C)C)c3nc12 | 161 | 1070 | 590 | 1.1 | 0.8 | 
Cc1cccc2cc3c(NCCN(C)C)ncc(C(=O)NCCN(C)C)c3nc12 |  |  | 2.4 |  |  | Growth delay (Mus musculus [12]): 6 days; Cures (Mus musculus [13]): 0
CCCCn1cc(C(=O)NCCN(C)C)c2nc3c(C)cccc3cc2c1=O | 15 | 51 | 14 | 3 | 2.3 | Growth delay (Mus musculus [14]): >20 days; Growth delay (Mus musculus [15]): 18 days; Cures (Mus musculus [16]): 0; Cures (Mus musculus [17]): 5
Cc1cccc2cc3c(=O)n(CCN(C)C)cc(C(=O)NCCN(C)C)c3nc12 | 3.7 | 8.5 | 6.8 | 0.9 | 0.7 | Growth delay (Mus musculus [15]): 14 days; Cures (Mus musculus [16]): 0
Cc1cccc2cc3c(=O)n(C)cc(C(=O)NCCN(C)C)c3nc12 | 1.7 | 6.7 | 2.1 | 7.9 | 5.6 | Cures (Mus musculus [18]): 4; Growth delay (Mus musculus [12]): >20 days; Cures (Mus musculus [19]): 10; Growth delay (Mus musculus [7]): >20 days; Growth delay (Mus musculus [15]): >20 days; Cures (Mus musculus [20]): 4
Cc1cccc2cc3c(=O)n(CCN(C)CCCN(C)CCn4cc(C(=O)NCCN(C)C)c5nc6c(C)cccc6cc5c4=O)cc(C(=O)NCCN(C)C)c3nc12 | 4.7 | 1 | 22 | 0.4 | 0.3 | 
CN(C)CCNC(=O)c1cccc2cc3ccccc3nc12 |  |  | 71 |  |  | Cures (Mus musculus [21]): 0; Growth delay (Mus musculus [22]): 13 days
COc1cc(NS(C)(=O)=O)ccc1Nc1c2ccccc2nc2ccccc12 [AMSACRINE] |  |  |  |  |  | Cures (Mus musculus [23]): 0; Growth delay (Mus musculus [24]): 2 days
CC[C@@]1(O)C(=O)OCc2c1cc1n(c2=O)Cc2cc3ccccc3nc2-1 [CAMPTOTHECIN] |  |  |  | 1.4 | 2 | 
COc1cccc2c1C(=O)c1c(O)c3c(c(O)c1C2=O)C[C@@](O)(C(C)=O)C[C@@H]3O[C@H]1C[C@H](N)[C@H](O)[C@H](C)O1 [DAUNORUBICIN] |  |  |  |  |  | Growth delay (Mus musculus [25]): 0 days; Cures (Mus musculus [26]): 0
COc1cccc2c1C(=O)c1c(O)c3c(c(O)c1C2=O)C[C@@](O)(C(=O)CO)C[C@@H]3O[C@H]1C[C@H](N)[C@H](O)[C@H](C)O1 [DOXORUBICIN] |  |  |  | 13 | 4.4 | Growth delay (Mus musculus [27]): 8 days; Cures (Mus musculus [28]): 0
COc1cc([C@@H]2c3cc4c(cc3[C@@H](O[C@@H]3O[C@@H]5CO[C@@H](C)O[C@H]5[C@H](O)[C@H]3O)[C@H]3COC(=O)[C@H]23)OCO4)cc(OC)c1O [ETOPOSIDE] | 180 | 160 | 150 | 90 | 13 | Cures (Mus musculus [29]): 0; Growth delay (Mus musculus [30]): 1.5 days
CCc1c2c(nc3ccc(OC(=O)N4CCC(N5CCCCC5)CC4)cc13)-c1cc3c(c(=O)n1C2)COC(=O)[C@]3(O)CC [IRINOTECAN] |  |  |  |  |  | Cures (Mus musculus [31]): 0; Growth delay (Mus musculus [32]): 7 days
O=C1c2c(O)ccc(O)c2C(=O)c2c(NCCNCCO)ccc(NCCNCCO)c21 [MITOXANTRONE] |  |  |  |  |  | Growth delay (Mus musculus [25]): 2 days; Cures (Mus musculus [26]): 0
